Source: PubChem BioAssay
Only some compounds are listed: those with a hit (about 3.1% of all), similar ones and a draw of the others.
PP5 primary – blocks human protein phosphatase 5 activity; 0.18% of 320,000 active; purified PP5c, OMFP substrate fluorescence; inhibition, % at 6.7 µM; P53041; AID 1987;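 active = inhibition above the campaign's mean inhibition across all tested compounds plus 3 SD, cut at about 9.5% in these data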;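 note: 0% = DMSO only and 100% = 100 µM cantharidin control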
Target sequence (P53041 whole entry, looked up): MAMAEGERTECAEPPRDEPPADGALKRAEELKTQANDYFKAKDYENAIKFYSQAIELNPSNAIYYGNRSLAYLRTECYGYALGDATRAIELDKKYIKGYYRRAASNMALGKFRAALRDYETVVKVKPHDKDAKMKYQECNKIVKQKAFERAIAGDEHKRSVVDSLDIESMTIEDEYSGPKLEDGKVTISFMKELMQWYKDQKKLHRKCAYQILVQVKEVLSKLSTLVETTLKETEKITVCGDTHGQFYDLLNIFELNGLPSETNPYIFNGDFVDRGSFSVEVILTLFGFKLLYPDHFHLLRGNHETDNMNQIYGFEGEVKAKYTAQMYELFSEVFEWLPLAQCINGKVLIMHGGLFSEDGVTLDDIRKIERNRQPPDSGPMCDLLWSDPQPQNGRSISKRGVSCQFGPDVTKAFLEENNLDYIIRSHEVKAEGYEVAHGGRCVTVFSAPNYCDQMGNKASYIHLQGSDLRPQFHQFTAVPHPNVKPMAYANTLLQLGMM
Fh CTSL1 inh – blocks F. hepatica cathepsin L1 in PFM18AAP counter-screen. inhibition, % at 5.96 µM. 0.49% of 300,000 active. recombinant F. hepatica cathepsin L1, Z-Leu-Arg-MCA fluorescence. AID 1906;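 active = inhibition above the mean of all tested compounds plus 3 SD, set per screening campaign, cut at about 17% in these data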;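 note: 0% = plate median of test compound wells and 100% = 1 µM Z-Phe-Ala-diazomethylketone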
PP1 counter – blocks human PP1-alpha phosphatase, a PP5 counter-screen | inhibition, % at 6.7 µM | P62136 | AID 2235 | purified PP1alpha, OMFP fluorescence | 0.9% of 320,000 active;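 active = inhibition above the mean inhibition of all tested compounds plus 3 SD, computed separately for each screening campaign, cut at about 15% in these data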
NadD block – NadD (S. aureus) enzyme inhibition; purified NadD enzyme, colorimetric absorbance read-out; inhibition, % at 20 µM; 0.78% of 360,000 active; AID 602399; in the data active = inhibition above about 26%
Myeloid diff MLP – promotes myeloid progenitor differentiation; 1% of 360,000 active; ER-HoxA9 myeloid progenitors, lysozyme-GFP differentiation, flow cytometry; calls only at 10 µM;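 active = normalized GFP-positive differentiation at or above the plate's own cutoff, the solvent-only control mean plus 3 SD; inconclusive = no clear call, values can overlap the other calls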;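 note: cells exposed to compound for four days before flow analysis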
core dimer inh – blocks dimerization of HCV core protein. TR-FRET GST/Flag-core106 dimerization, 1536-well. inhibition, % at 5 µM. 0.33% of 300,000 active. AID 1899;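 active = inhibition above the mean of all tested compounds plus 3 SD, set per screening campaign, cut at about 45% in these data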
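Material: Tagged HCV core106 pair (GST and Flag) | Amount: GST-core106 13.5 nM, Flag-core106 17 nM | Medium: KF-containing HEPES buffer, pH 7.45, DTT, CHAPS, BSA | Reagent: Eu donor and XL665 acceptor anti-tag antibodies | Schedule: 4 h at 22.5 °C | Technique: Time-resolved FRET, ex 340 nm, em 617 and 671 nm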
Myeloid diff – compounds promoting myeloid differentiation. shares compounds with Myeloid diff MLP. ER-HoxA9 myeloid progenitors, GFP/Mac1 double-positive flow. calls only. 2% of 2,300 active. AID 651706;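 active = share of green or green-and-red cells above 9 and 9% in run 1 or 4 and 3% in run 2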
GFP autofluor – counter-screen for myeloid differentiation promoters: compound fluorescence | shares compounds with Myeloid diff MLP | ER-HoxA9 myeloid progenitors, no estrogen, GFP autofluorescence flow cytometry; vehicle wells 0%, positive control 100% | fluorescence response, % (no concentration beside the values) | 7.4% of 2,300 active | AID 651707;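 active = over 5% cells positive for green fluorescent reporter, or over 2% positive for both it and APC stain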;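 note: range taken on the double positive population between DMSO and positive control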
* marks the source's active call; other numbers are inactive results; i = inactive; ? = inconclusive; nt = no result given; + = active, no number.

SMILES	PP5 primary	Fh CTSL1 inh	PP1 counter	NadD block	Myeloid diff MLP	core dimer inh	Myeloid diff	GFP autofluor
CC(Cl)C(=O)Nc1cc(C(C)(C)C)nn1-c1ccccc1 (stereo not drawn)	0.1	5.8	-3.5	-4.6	i	-0.7	nt	nt
CCC(C)Nc1nc(OC(C(F)(F)F)C(F)(F)F)nc(OC(C(F)(F)F)C(F)(F)F)n1 (stereo not drawn)	2.6	-0.8	1.4	-5.2	+	-3.3	i	0.4
COc1ccc(NC(=O)Cn2nnc(C(=O)NCc3cccs3)c2N)cc1OC	4.3	-1.3	3.1	-3.5	i	-1.9	nt	nt
CC1Nc2ncnc(N3CCOCC3)c2N(Cc2ccccc2)C1=O (stereo not drawn)	2.7	-2.4	-1.9	3.1	i	-1.4	i	0.0
COC(=O)Cn1cnc2c(nnn2-c2ccc(OC)cc2)c1=O	-2.0	0.7	3.4	-0.7	i	-9.3	nt	nt
CC(C)CN(C(=O)c1ccco1)C1CCS(=O)(=O)C1 (stereo not drawn)	0.7	-5.5	-0.8	-3.0	i	-0.5	nt	nt
CCOc1ccc(NS(=O)(=O)c2ccc(C(=O)N3CC(C)OC(C)C3)cc2)cc1 (stereo not drawn)	2.0	nt	-0.9	-2.2	i	nt	nt	nt
CCN(CC)c1ccc(C2NC(=O)NC(C)=C2C(=O)Nc2ccccc2)cc1 (stereo not drawn)	1.0	2.2	-1.8	-2.5	+	-0.3	i	7.5*
CC(C)c1ccc(C(=O)OCC(=O)c2c(N)n(C)c(=O)n(C)c2=O)cc1	nt	nt	nt	1.3	i	nt	nt	nt
COc1cc(C2CC(=O)Nc3cc(C)c(C)cc32)cc(OC)c1OC (stereo not drawn)	0.4	3.9	1.8	-3.1	+	-8.8	i	2.1
C[C@@H](NC(=O)c1nc[nH]c1C(=O)N[C@@H](Cc1ccccc1)C(=O)OCc1ccccc1)c1ccccc1	-4.3	6.4	7.7	-0.9	i	-17.7	nt	nt
CC1=CC(=O)C(C(C)=Nc2ccccc2[N+](=O)[O-])C(=O)O1 (stereo not drawn)	nt	nt	nt	-7.3	i	nt	nt	nt
COc1ccc(/C=N\NC(=O)c2ccccc2F)cc1COc1ccc(F)cc1F	3.4	3.6	4.9	-4.8	?	2.1	nt	nt
Oc1ccc(/C=C/c2ccc3ccccc3n2)cc1	0.6	7.0	-2.1	4.4	+	-1.1	i	20.3*
COc1cccc(N2[C@@H](CC(=O)O)c3ccccc3S2(=O)=O)c1	1.9	-0.2	0.4	-4.6	i	-3.7	nt	nt
CC1=C(C(=O)Nc2ccccc2)C(c2ccco2)C(C#N)=C(SCC(=O)Nc2cccc(C)c2C)N1 (stereo not drawn)	2.7	0.6	6.4	10.9	i	22.4	nt	nt
O=C(NCc1cccnc1)c1ccc([N+](=O)[O-])o1	3.9	-2.2	-4.9	6.2	+	-2.9	i	1.5
COc1cccc(-c2cc(C(=O)NCc3ccc(Cl)cc3)no2)c1	3.6	0.7	14.2	-3.8	i	7.2	i	0.2
CC(CCc1ccccc1)NC(=O)c1nnc(Cc2ccc(Cl)cc2)o1 (stereo not drawn)	1.9	0.9	-3.8	-3.0	i	2.0	i	0.0
O=C(O)CN1C(=O)/C(=C\c2cc(Br)ccc2OCc2ccc([N+](=O)[O-])cc2)SC1=S	-1.0	8.9	14.0	24.0	i	26.2	nt	nt
O=C(NCc1ccncc1)[C@@H]1CCCN1C(=O)[C@@H]1CCCN1C(=O)c1ccccc1Cl	nt	nt	nt	-0.1	i	nt	nt	nt
O=c1[nH]c(C2CCN(S(=O)(=O)c3ccc(S(=O)(=O)NC4CC4)cc3)CC2)nc2c1nnn2Cc1cccc(F)c1	3.4	5.2	5.6	27.3	i	20.9	nt	nt
Cc1cccc(S(=O)(=O)c2c(N)n(/N=C/c3ccccc3)c3nc4ccccc4nc23)c1	1.5	0.6	-1.6	1.5	i	9.0	nt	nt
COc1cccc(NC(=O)NCCc2ccc(Cl)cc2)c1	1.4	-4.5	-0.9	-2.0	i	0.8	nt	nt
C=C(C)[C@@H]1C2=CC(C(=O)OC)=C(C[C@H](C(=C)C)[C@H]3O[C@H]3C3=C[C@H]1OC3=O)O2	nt	nt	nt	3.5	i	nt	i	0.0
SMILES	PP5 primary	Fh CTSL1 inh	PP1 counter	NadD block	Myeloid diff MLP	core dimer inh	Myeloid diff	GFP autofluor
COC(=O)c1cc2ccc(OC)cc2c2cc(OC)c(OC)cc12	nt	nt	nt	-12.3	i	nt	nt	nt
Cc1cccc(OCCOC(=O)c2c(-c3ccccc3)noc2C)c1	0.9	3.8	1.3	2.5	+	2.0	i	0.7
CC(C)(CN1CCCC1)NS(=O)(=O)c1ccccc1	1.2	-4.7	1.8	-0.8	i	-2.2	i	0.0
CC(C)(C)c1ccc(C(O)c2ncc(-c3cccc(F)c3)[nH]2)cc1 (stereo not drawn)	nt	nt	nt	5.9	i	nt	nt	nt
Cc1nn2c(COc3ccc(NC(=O)C(C)C)cc3)nnc2c2ccccc12	2.0	-5.0	0.0	-1.0	i	4.4	nt	nt
C/C(NCCc1ccccc1)=C1/CCOC1=O	nt	nt	nt	4.9	i	nt	nt	nt
Cc1ccc(-c2nn3c(C)nnc3s2)cc1NC(=O)CSc1ccc(Cl)cc1	2.8	-0.2	-0.4	6.8	+	9.3	+	4.9
CC(=NC1CC1)c1c(-c2ccccc2)[nH]n(-c2nc3ccccc3s2)c1=O	-0.3	0.1	7.9	13.0	i	9.1	nt	nt
O=C1CCc2cc(S(=O)(=O)NCc3ccc(F)cc3)cc3c2N1CCC3	1.6	3.0	0.6	-3.4	i	-3.0	nt	nt
C[C@]1(CC/C(=C/CO)CO)[C@H](C=O)CC[C@@]23COC(=O)C2=CCC[C@@H]31	nt	nt	nt	-6.3	i	nt	nt	nt
CCOC1=C/C(=C/c2c(N)n3nc(-c4ccccc4)sc3nc2=O)C=CC1=O	nt	nt	nt	43.5*	+	nt	i	5.2*
COC(=O)c1ccc(OC)c(OC2CCCC2)c1	-0.3	3.0	-3.8	2.9	i	-1.3	i	0.4
CC1=C(C(=O)O)N2C(=O)C(NC(=O)c3nn(C)c(C)c3Cl)C2SC1 (stereo not drawn)	-0.2	-2.1	-5.7	-5.0	i	0.3	i	0.0
Cc1nc2ccc([N+](=O)[O-])cc2c(=O)n1Cc1ccc(F)cc1	2.4	-0.6	0.7	10.2	i	2.9	nt	nt
O/N=C/c1cccc[n+]1CCCCCC[n+]1ccccc1/C=N/O	nt	nt	nt	-7.5	i	nt	nt	nt
Cc1nc(NC(=O)c2cccc(-c3cc4ccccc4oc3=O)c2)ccc1Br	0.1	2.6	5.9	10.3	i	-13.4	nt	nt
CN(Cc1ccccc1)C(=O)c1cccc(NC(=O)Cc2cccc(NC(=O)C3CCN(C(=O)c4ccccc4)CC3)c2)c1	nt	nt	nt	10.8	i	nt	nt	nt
Cc1cccc(N2CCN(C(=S)NCCc3ccccc3)CC2)c1C	-0.9	-0.9	-2.1	0.0	+	8.7	i	0.0
CC1(c2nnc(Cc3ccccc3)o2)CC(c2ccc([N+](=O)[O-])cc2)=NO1 (stereo not drawn)	-5.5	8.3	7.5	-0.9	i	-9.8	nt	nt
